Experimental findings from ChEMBL document CHEMBL4266015, “Scaffold Ranking and Positional Scanning Identify Novel Neurite Outgrowth Promoters with Nanomolar Potency” (2018) are described below.

What all share (assay type): functional, Hippocampal neurone
The nature of test [1]: Induction of neurite outgrowth in rat hippocampal neurons assessed as neurite total length at 125 ng/ml after 48 hrs relative to control. In outline:
(§1)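 E18 rat hippocampal neurons were plated on PDL at 1800 cells/well in NbActive4, adhered 2 h, then treated with compound prediluted in medium at 4× final for 48 h. Cells were fixed, stained for βIII-tubulin, imaged and auto-traced. Mean neurite total length is a percentage of DMSO vehicle wells on the same plate. ML-7 was the positive control and plates with Z-factor >0.5 were accepted.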

The nature of test [2]: Induction of neurite outgrowth in rat hippocampal neurons assessed as neurite total length at 31.25 ng/ml after 48 hrs relative to control. In outline:
as §1

A short description of test [3]: Induction of neurite outgrowth in rat hippocampal neurons assessed as neurite total length at 250 ng/ml after 48 hrs relative to control. The procedure, abridged: as §1
The nature of test [4]: Induction of neurite outgrowth in rat hippocampal neurons assessed as neurite total length at 500 ng/ml after 48 hrs relative to control. In outline: as §1
The nature of test [5]: Induction of neurite outgrowth in rat hippocampal neurons assessed as neurite total length at 15.625 ng/ml after 48 hrs relative to control. In outline:
as §1

Test [6] in a line: Induction of neurite outgrowth in rat hippocampal neurons assessed as neurite total length at 62.5 ng/ml after 48 hrs relative to control. The procedure, abridged:
as §1

The nature of test [7]: Induction of neurite outgrowth in rat hippocampal neurons assessed as neurite total length after 48 hrs. The procedure, abridged: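 Dissociated E18 rat hippocampal neurons were seeded on PDL-coated plates at 1800 cells/well in NbActive4 and allowed to adhere 2 h. Compounds were prediluted in medium at 4× final and added, then cells were grown 48 h (2 DIV). Wells were fixed, immunostained for βIII-tubulin and imaged by automated tracing. ED200% and ED300% values were linearly interpolated from dose-response curves of mean neurite total length.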

With `CCC(C)CC1=N[C@@H](CCCCN2C[C@@H](CC(C)C)N(CCCC3CCCCC3)C2=S)CN1` (stereo partly drawn), the Activity in test [1] turned out to be 252.9%; in test [2] it was 178.9%; in test [3] it was 253.1%; in test [4] it was 264.0755%; in test [5], 158.9%; in test [6], 261.9%.

As to `CCC(C)CC1=N[C@@H](CCCCN2C[C@@H](CC(C)C)N(CCCCC(C)C)C2=S)CN1` (stereo partly drawn), the Activity in test [1] was 254%; in test [2] it was 179.8%; in test [3], 258.7%; in test [4], 239.5%; in test [5], 122.8%; in test [6], 222.6%.

`CC1CCC(CCN2C(=S)N(CCCC[C@H]3CNC(CCCCc4ccccc4)=N3)C[C@H]2C)CC1` (stereo partly drawn): the Activity is 70.33% in test [1]; 101.9% in test [2]; 237.6% in test [3]; 296.9% in test [4]; 88.36% in test [5]; 117.7% in test [6].

For `CCC(C)CC1=N[C@@H](CCCCN2C[C@@H](c3ccccc3)N(CCCCC(C)C)C2=S)CN1` (stereo partly drawn), the Activity in test [1] turned out to be 263.7%; in test [2], 179.4%; in test [3] it was 265.8%; in test [4] it was 276.3%; in test [5], 121.4%; in test [6] it was 252.8%.

On to `CCC(C)CC1=N[C@@H](CCCCN2C[C@@H](c3ccccc3)N(CCCC3CCCCC3)C2=S)CN1` (stereo partly drawn), for which the Activity in test [1] was 245.5%; in test [2] it was 200.8%; in test [3], 221.9%; in test [4] it was 228.1%; in test [5], 139%; in test [6] it was 257.2%.

Turning to `CC(C)C[C@@H]1CN(CCCC[C@H]2CNC(C3CCCC3)=N2)C(=S)N1CC1CCC(C)CC1` (stereo partly drawn), the Activity in test [1] is 311.6%; in test [2] it was 255.4%; in test [3] it was 238.5%; in test [4], 263%; in test [5], 169.9%; in test [6], 253.6%. Also, the ED200 in test [7] was 4 nM. In addition, the ED300 in test [7] turned out to be 25 nM.

As for `CC(C)C[C@@H]1CN(CCCC[C@H]2CNC(CCCc3ccccc3)=N2)C(=S)N1CC1CCC(C)CC1` (stereo partly drawn), the Activity in test [1] is given as 256.9%; in test [2], 197%; in test [3] it was 240%; in test [4], 224.4%; in test [5], 144.9%; in test [6], 246.7%. Moreover, in test [7], the ED200 is listed as 25 nM. Also, in test [7], the ED300 amounted to 461 nM.

As for `CCC(C)C1=N[C@@H](CCCCN2C[C@@H](CC(C)C)N(CC3CCC(C)CC3)C2=S)CN1` (stereo partly drawn), the Activity in test [1] was 268.2%; in test [2] it was 216.3%; in test [3], 236%; in test [4], 264.4%; in test [5], 131.1%; in test [6], 253.6%. For the same compound, the ED200 in test [7] is listed as 10 nM. Also, the ED300 in test [7] stood at 53 nM.

Take `CC1CCC(CN2C(=S)N(CCCC[C@H]3CNC(C4CCCC4)=N3)C[C@H]2C)CC1` (stereo partly drawn): the Activity in test [1] stood at 230.7%; in test [2] it was 128.3%; in test [3], 257.3%; in test [4], 322.3%; in test [5], 94.61%; in test [6] it was 168.1%. In test [7], the ED200 was 130 nM. Moreover, the ED300 in test [7] came out at 282 nM.

Take `CC(C)C[C@@H]1CN(CCCC[C@H]2CNC(C3CCCC3)=N2)C(=S)N1CCC1CCCCC1`: the Activity in test [1] stood at 282.9%; in test [2], 256.5%; in test [3], 277.2%; in test [4], 248.7%; in test [5], 194.9%; in test [6] it was 271%. For the same compound, the ED200 in test [7] was 4 nM. Also, in test [7], the ED300 is over 543 nM.

On to `CC(C)CCCCN1C(=S)N(CCCC[C@H]2CNC(CCCCc3ccccc3)=N2)C[C@H]1CC(C)C`, for which the Activity is on record as 237.1% in test [1]; 145.3% in test [2]; 265.6% in test [3]; 239.9% in test [4]; 127.4% in test [5]; 194.1% in test [6].

Consider `CC(C)C[C@@H]1CN(CCCC[C@H]2CNC(CCCCc3ccccc3)=N2)C(=S)N1CCCC1CCCCC1`, for which the Activity was found to be 200.8% in test [1]; 135.5% in test [2]; 267.3% in test [3]; 246.8% in test [4]; 114% in test [5]; 199.3% in test [6].

Consider `C[C@@H]1CN(CCCC[C@H]2CNC(CC3CCCC3)=N2)C(=S)N1CCCC1CCCCC1`, for which the Activity in test [1] is reported as 250.7%; in test [2] it was 157.6%; in test [3] it was 245.7679%; in test [4] it was 304.4%; in test [5], 104.7%; in test [6], 188%.

Turning to `CCC(C)CC1=N[C@@H](CCCCN2C[C@@H](C)N(CCC3CCC(C)CC3)C2=S)CN1` (stereo partly drawn), the Activity is recorded as 166.2% in test [1]; 134.9% in test [2]; 266.7% in test [3]; 293.6% in test [4]; 97.33% in test [5]; 150% in test [6].

`CC(C)CCCCN1C(=S)N(CCCC[C@H]2CNC(CCCCc3ccccc3)=N2)C[C@H]1C`: the Activity came out at 160.4% in test [1]; 100.5% in test [2]; 257.3265% in test [3]; 346.7% in test [4]; 116.4% in test [5]; 124.2% in test [6].

As for `CCC(C)CC1=N[C@@H](CCCCN2C[C@@H](C)N(CCCCC(C)C)C2=S)CN1` (stereo partly drawn), the Activity came to 169.1% in test [1]; 115.6% in test [2]; 209.2% in test [3]; 323.0821% in test [4]; 92.45% in test [5]; 155% in test [6].

Take `CC(C)CCCCN1C(=S)N(CCCC[C@H]2CNC(CCCCc3ccccc3)=N2)C[C@H]1c1ccccc1`: the Activity in test [1] was 259.1%; in test [2], 170.2%; in test [3], 253.9%; in test [4], 225.1%; in test [5], 113.8%; in test [6] it was 172.4%.

In the case of `C[C@@H]1CN(CCCC[C@H]2CNC(CCCCc3ccccc3)=N2)C(=S)N1CCCC1CCCCC1`, the Activity in test [1] worked out at 209.7%; in test [2] it was 122.1%; in test [3], 246.6%; in test [4] it was 242.7%; in test [5] it was 100.8%; in test [6], 122%.

Turning to `S=C1N(CCCC[C@H]2CNC(C3CCCC3)=N2)C[C@@H](c2ccccc2)N1CCC1CCCCC1`, the Activity in test [1] is 261.9%; in test [2], 251.5%; in test [3] it was 232.4%; in test [4] it was 185.9%; in test [5], 182.3%; in test [6], 260.5%. Besides, in test [7], the ED200 is given as 7 nM. The ED300 in test [7] came to 91 nM.

In the case of `CCC(C)CC1=N[C@@H](CCCCN2C[C@@H](C)N(CCCC3CCCCC3)C2=S)CN1` (stereo partly drawn), the Activity in test [1] was found to be 196.1%; in test [2] it was 121.4%; in test [3] it was 246.1%; in test [4], 357.5%; in test [5], 102.3%; in test [6], 142.6%.

With `S=C1N(CCCC[C@H]2CNC(CCCCc3ccccc3)=N2)C[C@@H](c2ccccc2)N1CCCC1CCCCC1`, the Activity was determined as 254.2% in test [1]; 208.9% in test [2]; 221.8% in test [3]; 183.5% in test [4]; 143.7% in test [5]; 251.6% in test [6].

Consider `CC1CCC(CN2C(=S)N(CCCC[C@H]3CNC(CCCc4ccccc4)=N3)C[C@H]2c2ccccc2)CC1` (stereo partly drawn), for which the Activity in test [1] came out at 269.1%; in test [2], 174.3%; in test [3], 244.7%; in test [4] it was 221.2261%; in test [5] it was 184.9%; in test [6], 237.5%. The ED200 in test [7] came to 17 nM. Further, the ED300 in test [7] is given as over 471 nM.

Regarding `CC(C)CCCCN1C(=S)N(CCCC[C@H]2CNC(CC3CCCC3)=N2)C[C@H]1c1ccccc1`, the Activity in test [1] is recorded as 249.2%; in test [2], 234.3%; in test [3], 277.9%; in test [4] it was 273%; in test [5] it was 173.9%; in test [6], 279.6%.

Regarding `CC(C)CCCCN1C(=S)N(CCCC[C@H]2CNC(CC3CCCC3)=N2)C[C@H]1C`, the Activity in test [1] was determined as 213.9%; in test [2], 137.9%; in test [3], 264.8%; in test [4], 323.7%; in test [5], 113.8%; in test [6] it was 175.9%.
